The values that follow come from ChEMBL document CHEMBL1641402, “Use of experimental design for the optimization of the production of new secondary metabolites by two Penicillium species” (J Nat Prod, 2010).

Activity calls are given as the source filed them.

The test system of test [1] is Mycobacterium tuberculosis. The experiment in a line: Antimycobacterial activity against Mycobacterium tuberculosis H37Rv. It is filed as functional, organism-based.
The subject of a further test is Staphylococcus aureus. The experiment in a line: Antimicrobial activity against Staphylococcus aureus after 24 hrs by broth micro dilution method. It is filed as functional. The procedure, abridged:
(§1)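 Broth microdilution per NCCLS guidelines: 2-fold serial dilutions in RPMI-1640 buffered to pH 7.5 with 0.165 M MOPS, final 0.5–128 µg/mL. Inocula from 24 h tryptic soy agar cultures at 37 °C, final 10^3/10^4 cells per mL. Kanamycin and polymyxin B as controls. Incubated 24 h at 37 °C, OD 600 nm; MIC is lowest concentration giving complete (90%) growth inhibition.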

In the next test the test system is HTB-129. The test is described as follows: (§2) Cytotoxicity against human HTB-129 cells after 72 hrs by MTT assay. Format: functional, cell-based. The procedure, abridged: (§3)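 HTB-129 breast carcinoma cells kept in Leibovitz's L-15 with 2 mM L-glutamine, insulin 0.01 mg/mL, 10% FBS, penicillin/streptomycin, 37 °C in air. Seeded at 1 × 10^5 cells/mL, 24 h before dosing. Compounds in DMSO, serially diluted in medium from 200 to 1.76 µg/mL. Exposure 72 h, then MTT 3 h, DMSO solubilization, read at 570 nm. Viability as percent of untreated controls; IC50 fitted.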
(Tetrazolium dyes change colour on reduction, which living cells bring about.)

The test system of another test is Pseudomonas aeruginosa. The test is described as follows: Antimicrobial activity against Pseudomonas aeruginosa after 24 hrs by broth micro dilution method. It is filed as functional. The gist of the method:
as §1

The subject of the next test is Escherichia coli. The test is described as follows: Antimicrobial activity against Escherichia coli after 24 hrs by broth micro dilution method. It is filed as functional. The gist of the method: as §1
Test [2] has as its system Candida albicans. The test is described as follows: Antimicrobial activity against Candida albicans at 8 ug/disk. Format: functional. The conditions noted are these: read-out: IZ.
Test [3] deals with Candida albicans. The test is described as follows: Antimicrobial activity against Candida albicans at 40 ug/disk. Format: functional, organism-based.
Test [4] is described as follows: as §2. It is filed as functional, cell-based. The following applies: HTB-129, 72 h. The gist of the method: as §3

As for `C=CC(C)(C)[C@]12C=C(OC)C(=O)N3/C(=C/c4c[nH]cn4)C(=O)N[C@@]31N(OC)c1ccccc12`, the inhibition result in test [1] was “inactive”.
As for `COc1ccc2c3c1C(=O)CC(C)(C)N3C(=O)[C@@]21C[C@@]2([N+](=O)[O-])CN3CCC[C@@H]3C[C@H]2C1(C)C`, the inhibition entry (in the test with Staphylococcus aureus; in the test with HTB-129; in the test on Pseudomonas aeruginosa; in the test on Escherichia coli; in test [1]) was “inactive” in each case.
With `COc1ccc2c3c1C(=O)CC(C)(C)N3C(=O)[C@@]21C[C@]2([N+](=O)[O-])CN3CCC[C@@H]3C[C@H]2C1(C)C`, the inhibition result (with Staphylococcus aureus; in the test on HTB-129; in the test on Pseudomonas aeruginosa; in the test on Escherichia coli; in test [1]) was “inactive” throughout.
`C[C@@H]1[C@H](O)[C@@H](C)/C=C/C=C/C=C/C=C/C=C/C=C/C=C/[C@H](O[C@@H]2O[C@H](C)[C@@H](O)[C@H](N)[C@@H]2O)C[C@@H]2O[C@](O)(C[C@@H](O)C[C@@H](O)[C@H](O)CC[C@@H](O)C[C@@H](O)CC(=O)O[C@H]1C)C[C@H](O)[C@H]2C(=O)O` [AMPHOTERICIN B]: the zone of inhibition at 8 µg/disc with Candida albicans [2] was determined as 20 mm.
As a reminder, the MIC is the smallest concentration in the dilution series that meets the test's criterion for growth inhibition. Lower therefore signals greater potency. As a reminder, the IC50 is the concentration that gives 50% inhibition. Turning to `CC1(C)CC(=O)c2c(ccc3c2NC(=O)[C@]32C[C@@]3([N+](=O)[O-])CN4CCC[C@H]4C[C@@H]3C2(C)C)O1.O=C(O)C(F)(F)F` [CITRINALIN A], the inhibition entry in the test on Candida albicans [3] is “inactive”. Moreover, the MIC against Staphylococcus aureus, against Pseudomonas aeruginosa and with Escherichia coli was greater than 32 µg/mL throughout. In addition, in test [4], inhibition was half-maximal at 174 µM (IC50).
On to `CC1(C)CC(=O)c2c(ccc3c2NC(=O)[C@]32C[C@@]3([N+](=O)[O-])CN4CCC[C@@H]4C[C@@H]3C2(C)C)O1.O=C(O)C(F)(F)F` [CITRINALINE B], for which, in the test on Candida albicans [3], the inhibition result was “inactive”. Moreover, the MIC against Staphylococcus aureus, against Pseudomonas aeruginosa and in the test with Escherichia coli was greater than 32 µg/mL each time. The same molecule came in with an IC50 in test [4] of 194 µM.
